Laboratory results taken from ChEMBL document CHEMBL2380301, “Chemotherapy of leishmaniasis. Part XII: design, synthesis and bioevaluation of novel triazole integrated phenyl heteroterpenoids as antileishmanial agents” (Bioorg Med Chem Lett, 2013).

Tests used:
[1] = system: Leishmania donovani; assay: Antileishmanial activity against amastigotes of Leishmania donovani assessed as inhibition of parasite growth after 72 hrs by luciferase reporter assay; type: functional, organism-based
Outline: (§1)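 J-774A.1 murine macrophages (4 × 10³/well) were seeded and grown 24 h, then infected with luciferase-transfected L. donovani promastigotes (4 × 10⁴/well) that transformed intracellularly into amastigotes. Compounds at […] were added for 72 h. After supernatant removal, cells were taken up in PBS with Steady-Glo and luminescence read. Inhibition was calculated against untreated controls. IC50 is the mean of two independent experiments.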

[2] = Cytotoxicity against african green monkey Vero cells after 72 hrs by MTT assay; type: cell-based; details: chlorocebus sabaeus
Outline: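 Vero monkey kidney […] were exposed to compounds for 72 h, and viable cells were detected with MTT by a modified Mosmann method. CC50 is the mean of two independent experiments.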

[3] = system: Leishmania donovani; assay: Antileishmanial activity against amastigotes of Leishmania donovani assessed as inhibition of parasite growth at 40 uM after 72 hrs by luciferase reporter assay; type: functional; outline: as §1
[4] = Selectivity index, ratio of CC50 for african green monkey Vero cells to IC50 for amastigotes of Leishmania donovani; type: functional
Outline: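 Ratio of CC50 on Vero cells (72 h MTT) to IC50 on intramacrophage L. donovani amastigotes in luciferase-expressing J-774A.1 infections (72 h). Both values are means of two independent experiments.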

[5] = system: Leishmania donovani; assay: Antileishmanial activity against Leishmania donovani infected in golden hamster assessed as inhibition of parasite multiplication at 50 mg/kg, ip qd for 5 days measured on day 7; type: functional; details: route intraperitoneal
Outline: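 Inbred golden hamsters of either sex, 40–45 g, infected intracardiacally with 1 × 10⁷ L. donovani amastigotes per animal. Dosing was 50 mg/kg ip for 5 days. Biopsies were taken on day 7 after the last dose and amastigotes counted by Giemsa staining. Counts were compared between treated and untreated animals and with the initial count in treated animals, and expressed as per cent inhibition.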

SMILES | IC50 [1] | CC50 at 72 h [2] | inhibition at 40 µM [3] | Ratio CC50/IC50 [4] | inhibition in vivo at 50 mg/kg [5]
CC1=C(/C=C/C(=O)/C=C/c2ccc(-n3cncn3)cc2)C(C)(C)CCC1 | 15.3 µM | 72.4 µM | 100% | 5 | –
CC1=C(/C=C/C2=NN(c3ccccc3)C(c3ccc(-n4cncn4)cc3)C2)C(C)(C)CCC1 (centres undefined) | 6.4 µM | 112 µM | 100% | 18 | 79%
CC1=C(/C=C/C2=NN(c3ccc(F)cc3)C(c3ccc(-n4cncn4)cc3)C2)C(C)(C)CCC1 (centres undefined) | 12.4 µM | 58.6 µM | 98.7% | 5 | –
CC1=CCCC(C)(C)C1/C=C/C(=O)/C=C/c1ccc(-n2cncn2)cc1 (centres undefined) | 11.6 µM | 38.5 µM | 98.2% | 3 | –
CC1=CCCC(C)(C)C1/C=C/C1=NN(c2ccccc2)C(c2ccc(-n3cncn3)cc2)C1 (centres undefined) | 9.2 µM | 296 µM | 98% | 32 | 58%
CC1=CCCC(C)(C)C1/C=C/C1=NN(c2ccc(F)cc2)C(c2ccc(-n3cncn3)cc2)C1 (centres undefined) | 16.9 µM | 72.2 µM | 90.5% | 4 | –
Clc1ccc(COC(Cn2ccnc2)c2ccc(Cl)cc2Cl)c(Cl)c1 (centres undefined) [MICONAZOLE] | 5.4 µM | 37.4 µM | 100% | 7 | –
CCCCCCCCCCCCCCCCOP(=O)([O-])OCC[N+](C)(C)C [MILTEFOSINE] | 8.6 µM | 54.7 µM | 100% | 6 | –
